Source: PMC6061410 (Clinical Drug Investigation, 2018)
Entries after “also recorded” stand apart in the source; their conditions may differ.

System: healthy young and healthy elderly subjects
Test: Safety and tolerability
Format: in vivo, human
Procedure, shortened: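 Adverse events were recorded by system organ class and preferred term in the treated set. This was 84 healthy young or elderly subjects randomised 3:1 to oral drug or placebo over 14 days, across seven ascending dose groups with a safety review before each escalation. Changes were assessed against the last pre-dose baseline measurement.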

SMILES: C[C@@H](Oc1ccc(S(C)(=O)=O)cc1C(=O)N1C[C@@H]2C[C@]2(c2cc(C(F)(F)F)on2)C1)C(F)(F)F [BI 425809]
- intensity of treatment-emergent AEs (all dose groups): mild-to-moderate; also recorded: mild or moderate
- intensity of eye disorders (both age groups): mild
- subjects who reported one or more AEs (elderly subjects receiving the active drug): 88.9%
- subjects with drug-related AEs (elderly subjects who received BI 425809): 77.8%
- Back pain (elderly, 25 mg QD): 1 (11.1) n (%)
- Constipation (elderly, 25 mg QD): 0 (–) n (%)
- Dizziness (elderly, 25 mg QD): 1 (11.1) n (%)
- Eye disorders (elderly, 25 mg QD): 1 (11.1) n (%)
- Folliculitis (elderly, 25 mg QD): 2 (22.2) n (%)
- Gastrointestinal disorders (elderly, 25 mg QD): 6 (66.7) n (%)
- General disorders and administration site conditions (elderly, 25 mg QD): 2 (22.2) n (%)
- Hard faeces (elderly, 25 mg QD): 2 (22.2) n (%)
- Headache (elderly, 25 mg QD): 1 (11.1) n (%)
- Infections and infestations (elderly, 25 mg QD): 3 (33.3) n (%)
- Injury, poisoning and procedural complications (elderly, 25 mg QD): 2 (22.2) n (%)
- Musculoskeletal and connective tissue disorders (elderly, 25 mg QD): 1 (11.1) n (%)
- Nasopharyngitis (elderly, 25 mg QD): 1 (11.1) n (%)
- Nausea (elderly, 25 mg QD): 1 (11.1) n (%)
- Nervous system disorder (elderly, 25 mg QD): 2 (22.2) n (%)
- Psychiatric disorders (elderly, 25 mg QD): 2 (22.2) n (%)
- Subjects with AEs leading to study discontinuation (elderly, 25 mg QD): 0 (–) n (%)
- Subjects with investigator-defined drug-related AEs (elderly, 25 mg QD): 6 (66.7) n (%)
- Total with AEs (elderly, 25 mg QD): 8 (88.9) n (%)
- Venepuncture site haematoma (elderly, 25 mg QD): 1 (11.1) n (%)
- Vomiting (elderly, 25 mg QD): 1 (11.1) n (%)
- Back pain (elderly, 50 mg QD): 1 (11.1) n (%)
- Constipation (elderly, 50 mg QD): 4 (44.4) n (%)
- Dizziness (elderly, 50 mg QD): 2 (22.2) n (%)
- Eye disorders (elderly, 50 mg QD): 1 (11.1) n (%)
- Folliculitis (elderly, 50 mg QD): 1 (11.1) n (%)
- Gastrointestinal disorders (elderly, 50 mg QD): 5 (55.6) n (%)
- General disorders and administration site conditions (elderly, 50 mg QD): 4 (44.4) n (%)
- Hard faeces (elderly, 50 mg QD): 0 (–) n (%)
- Headache (elderly, 50 mg QD): 1 (11.1) n (%)
- Infections and infestations (elderly, 50 mg QD): 3 (33.3) n (%)
- Injury, poisoning and procedural complications (elderly, 50 mg QD): 0 (–) n (%)
- Musculoskeletal and connective tissue disorders (elderly, 50 mg QD): 2 (22.2) n (%)
- Nasopharyngitis (elderly, 50 mg QD): 1 (11.1) n (%)
- Nausea (elderly, 50 mg QD): 1 (11.1) n (%)
- Nervous system disorder (elderly, 50 mg QD): 3 (33.3) n (%)
- Psychiatric disorders (elderly, 50 mg QD): 2 (22.2) n (%)
- Subjects with AEs leading to study discontinuation (elderly, 50 mg QD): 1 (11.1) n (%)
- Subjects with investigator-defined drug-related AEs (elderly, 50 mg QD): 8 (88.9) n (%)
- Total with AEs (elderly, 50 mg QD): 8 (88.9) n (%)
- Venepuncture site haematoma (elderly, 50 mg QD): 4 (44.4) n (%)
- Vomiting (elderly, 50 mg QD): 1 (11.1) n (%)
- Back pain (elderly, Total BI n = 18): 2 (11.1) n (%)
- Constipation (elderly, Total BI n = 18): 4 (22.2) n (%)
- Dizziness (elderly, Total BI n = 18): 3 (16.7) n (%)
- Eye disorders (elderly, Total BI n = 18): 2 (11.1) n (%)
- Folliculitis (elderly, Total BI n = 18): 3 (16.7) n (%)
- Gastrointestinal disorders (elderly, Total BI n = 18): 11 (61.1) n (%)
- General disorders and administration site conditions (elderly, Total BI n = 18): 6 (33.3) n (%)
- Hard faeces (elderly, Total BI n = 18): 2 (11.1) n (%)
- Headache (elderly, Total BI n = 18): 2 (11.1) n (%)
- Infections and infestations (elderly, Total BI n = 18): 6 (33.3) n (%)
- Injury, poisoning and procedural complications (elderly, Total BI n = 18): 2 (11.1) n (%)
- Musculoskeletal and connective tissue disorders (elderly, Total BI n = 18): 3 (16.7) n (%)
- Nasopharyngitis (elderly, Total BI n = 18): 2 (11.1) n (%)
- Nausea (elderly, Total BI n = 18): 2 (11.1) n (%)
- Nervous system disorder (elderly, Total BI n = 18): 5 (27.8) n (%)
- Psychiatric disorders (elderly, Total BI n = 18): 4 (22.2) n (%)
- Subjects with AEs leading to study discontinuation (elderly, Total BI n = 18): 1 (5.6) n (%)
- Subjects with investigator-defined drug-related AEs (elderly, Total BI n = 18): 14 (77.8) n (%)
- Total with AEs (elderly, Total BI n = 18): 16 (88.9) n (%)
- Vomiting (elderly, Total BI n = 18): 2 (11.1) n (%)
- dose dependency of AEs (frequency of subjects with drug-related AE across treatment groups): no dose dependency was observed; also recorded: not dose dependent
- tolerability (multiple doses 10–75 mg QD or 75 mg BID (young), 25 or 50 mg QD (elderly)): generally well tolerated
- serious AEs (part 1, all dose groups): no serious adverse events occurred; also recorded: no serious AEs were reported
- subjects who experienced one or more AEs (young subjects, part 1, active-treatment arm): 66.7%
- subjects with drug-related AEs (young subjects, part 1, receiving BI 425809): 60.0%
- Dizziness (young, part 1, 10 mg QD): 1 (11.1) n (%)
- Eye disorders (young, part 1, 10 mg QD): 0 (–) n (%)
- Gastrointestinal disorders (young, part 1, 10 mg QD): 0 (–) n (%)
- General disorders and administration site conditions (young, part 1, 10 mg QD): 0 (–) n (%)
- Headache (young, part 1, 10 mg QD): 3 (33.3) n (%)
- Infections and infestations (young, part 1, 10 mg QD): 1 (11.1) n (%)
- Insomnia (young, part 1, 10 mg QD): 0 (–) n (%)
- Musculoskeletal and connective tissue disorders (young, part 1, 10 mg QD): 1 (11.1) n (%)
- Nasopharyngitis (young, part 1, 10 mg QD): 0 (–) n (%)
- Nervous system disorder (young, part 1, 10 mg QD): 4 (44.4) n (%)
- Ocular discomfort (young, part 1, 10 mg QD): 0 (–) n (%)
- Psychiatric disorders (young, part 1, 10 mg QD): 0 (–) n (%)
- Subjects with AEs leading to study discontinuation (young, part 1, 10 mg QD): 0 (–) n (%)
- Subjects with investigator-defined drug-related AEs (young, part 1, 10 mg QD): 4 (44.4) n (%)
- Total with AEs (young, part 1, 10 mg QD): 5 (55.6) n (%)
- Vision blurred (young, part 1, 10 mg QD): 0 (–) n (%)
- Dizziness (young, part 1, 25 mg QD): 0 (–) n (%)
- Eye disorders (young, part 1, 25 mg QD): 2 (22.2) n (%)
